Results collected from several papers.
FLT3 D835Y: Receptor-type tyrosine-protein kinase FLT3 (FLT3, Homo sapiens, UniProt P36888, D835Y)
FLT3 autoinhibited: Receptor-type tyrosine-protein kinase FLT3, autoinhibited (FLT3, Homo sapiens, UniProt P36888)
FLT3: Receptor-type tyrosine-protein kinase FLT3 (FLT3, Homo sapiens, UniProt P36888)
FLT3 D835V: Receptor-type tyrosine-protein kinase FLT3 (FLT3, Homo sapiens, UniProt P36888, D835V)
FLT3 N841I: Receptor-type tyrosine-protein kinase FLT3 (FLT3, Homo sapiens, UniProt P36888, N841I)
FLT3 D835H: Receptor-type tyrosine-protein kinase FLT3 (FLT3, Homo sapiens, UniProt P36888, D835H)

C[C@@H](c1ccc(-n2cnc3c(N)ncnc32)cc1)N1CCc2nn(C)c(Cc3ccccc3)c2C1=O — remaining binding (FLT3 D835Y; binding; competition with immobilised ligand; 0.1 µM): 100%
c1cncc(-c2cccc(Nc3nccc(NC4CCCCC4)n3)c2)c1 — remaining binding (FLT3 autoinhibited; binding; competition with immobilised ligand; 10 µM): 3.6%
C=CC(=O)N1CCC(C(=O)NCC(=O)N2CCN(c3nc(-c4cnc(N)nc4C(F)F)nc(N4CCOCC4)n3)CC2)CC1 — remaining binding (FLT3; binding; competition with immobilised ligand; 1 µM): 91%
COc1ccnn2ncc(-c3ccnc(N(C)C)n3)c12 — remaining binding (FLT3 autoinhibited; binding; 1 µM): 78%
CCC(=O)N[C@H]1CC[C@@H](C(=O)N(C)c2ccc(-c3nc4ccccc4o3)cc2)C1 — remaining binding (Receptor-type tyrosine-protein kinase FLT3 (FLT3, Homo sapiens, UniProt P36888, K663Q); cell-free assay; competition with immobilised ligand; 1 µM): 88%
CC1CCCN1c1nccc(-c2cnn3ncccc23)n1 (centres unmarked) — remaining binding (FLT3 autoinhibited; binding; 1 µM): 100%
O=C(NCC1CCOCC1)c1n[nH]cc1NC(=O)c1c(F)cccc1F — remaining binding (FLT3 D835V; binding; competition with immobilised ligand; 1 µM): 100%
O=C(NCCCN1CCOCC1)c1ccc(Nc2nccc(-c3cc4ccccc4s3)n2)cc1 — remaining binding (FLT3 D835V; binding; competition with immobilised ligand; 1 µM): 3.4%
COc1cnc(Nc2cccc(S(N)(=O)=O)c2)nc1N1CCN(c2ccccc2)C(=O)C1 — remaining binding (FLT3 D835V; binding; competition with immobilised ligand; 1 µM): 42%
O=C(Nc1c[nH]nc1C(=O)NC1CCNCC1)c1cc(F)cc(F)c1 — remaining binding (Receptor-type tyrosine-protein kinase FLT3 (FLT3, Homo sapiens, UniProt P36888, R834Q); binding; competition with immobilised ligand; 1 µM): 94%
O=C1CCc2cc(Nc3cc(OC4CCOCC4)c([N+](=O)[O-])cc3Cl)ccc2N1 — remaining binding (Receptor-type tyrosine-protein kinase FLT3 (FLT3, Homo sapiens, UniProt P36888, D835V/ITD); cell-free assay; competition with immobilised ligand; 1 µM): 78%
Cc1cnc(Nc2ccc(C(=O)N3CCC(N4CCCC4)CC3)cc2)nc1-c1cc2ccccc2s1 — remaining binding (FLT3 D835Y; binding; competition with immobilised ligand; 1 µM): 3.6%
CS(=O)(=O)N1CCCC(NC(=O)[C@H](CCC2CCCCC2)NC(=O)c2ccc(CNC(=O)c3cnc4ccccn34)cc2)C1 (some centres unmarked) — remaining binding (FLT3 autoinhibited; cell-free assay; competition with immobilised ligand; 0.1 µM): 93%
CNC(=O)[C@@H]1CC[C@@H](n2c(-c3ccc4cnccc4c3)nc3ccc(C(=O)NCc4cccc(C(N)=O)c4)cc32)C1 — remaining binding (FLT3 D835V; binding; competition with immobilised ligand; 1 µM): 94%
CN(C)c1nccc(-c2cnn3ncccc23)n1 — remaining binding (FLT3 autoinhibited; binding; 1 µM): 100%
COc1ncc2cc3ccccc3nc2c1C#N — remaining binding (FLT3 autoinhibited; cell-free assay; competition with immobilised ligand; 5 µM): 100%
C[C@@H]1CN(c2cc(-c3nn(C)c4ccc(OC5(C)CC5)cc34)ncn2)C[C@H](C)O1 — remaining binding (FLT3 autoinhibited; cell-free assay; competition with immobilised ligand; 1 µM): 77%
Nc1ncc2c(n1)-c1c([nH]c3ccc(C#CC4CC4)cc13)CCCC2 — remaining binding (FLT3 D835Y; binding; competition with immobilised ligand; 1 µM): 89%
CN(CCCC(F)(F)F)c1nccc(-c2cnn3ncccc23)n1 — remaining binding (FLT3 D835V; binding; 1 µM): 84%
CNCc1ccccc1-c1csc([C@H](C)Nc2nc(C)nc3cc(OC)c(OC)cc23)c1 — remaining binding (Receptor-type tyrosine-protein kinase FLT3 (FLT3, Homo sapiens, UniProt P36888, ITD); cell-free assay; competition with immobilised ligand; 1 µM): 99%
COc1cnc(Nc2cccc(S(N)(=O)=O)c2)nc1N1CCN(c2ccccc2)CC1 — remaining binding (FLT3 D835Y; binding; competition with immobilised ligand; 1 µM): 61%
CN(C)c1nccc(-c2cnc3ncccn23)n1 — remaining binding (FLT3; binding; 1 µM): 100%
CCN1CCN(Cc2ccc(C(=O)Nc3ccc(C)c(Oc4ccc5c(c4)CC(=O)N5)c3)cc2C(F)(F)F)CC1 — remaining binding (FLT3 D835Y; binding; competition with immobilised ligand; 1 µM): 100%
O=C(c1ccc(Nc2nccc(-c3cc4ccccc4s3)n2)cc1)N1CCC(N2CCCC2)CC1 — remaining binding (FLT3; binding; competition with immobilised ligand; 1 µM): 44%
CN1CCN(c2ccc(Nc3nccc(-c4cccc([N+](=O)[O-])c4)n3)cc2C(F)(F)F)CC1 — remaining binding (FLT3 N841I; binding; 10 µM): 0.05%
Cc1cnn2ncc(-c3ccnc(N(C)C)n3)c2c1 — remaining binding (FLT3 D835H; binding; 1 µM): 100%
O=C(c1ccc(Nc2ncc(Cl)c(-c3cc4ccccc4s3)n2)cc1)N1CCC(N2CCCC2)CC1 — remaining binding (FLT3 D835Y; binding; competition with immobilised ligand; 1 µM): 3.7%
CN1CCN(c2ccc(Nc3nccc(-c4ccccc4)n3)cc2C(F)(F)F)CC1 — remaining binding (FLT3 D835V; binding; 10 µM): 0%
C[C@@H]1CCN(c2nccc(-c3cnn4ncccc34)n2)C1 — remaining binding (FLT3 D835Y; binding; 1 µM): 100%
CS(=O)(=O)c1cc(C2(NC(=O)c3cncc4c3cnn4-c3ccc(F)cc3)CC2)ccn1 — remaining binding (FLT3 D835V; cell-free assay; competition with immobilised ligand; 1 µM): 100%
N[C@@H]1CCN(c2nccc(-c3cnn4ncccc34)n2)C1 — remaining binding (FLT3 N841I; binding; 1 µM): 79%
Cc1cc(-n2nc(Cc3cc(F)cc(C(F)(F)F)c3)nc2C)ccc1C(N)=O — remaining binding (FLT3; cell-free assay; competition with immobilised ligand; 1 µM): 100%
O=C(c1ccc(Nc2ncc(Cl)c(-c3ccc(Cl)s3)n2)cc1)N1CCC(N2CCCC2)CC1 — remaining binding (FLT3 D835V; binding; competition with immobilised ligand; 1 µM): 1.9%
Cc1noc([C@H]2C[C@@H](c3ccc(C(F)(F)F)cc3)CN(C(=O)N3CCS(=O)(=O)C3)C2)n1 — remaining binding (FLT3 D835H; cell-free assay; competition with immobilised ligand; 1 µM): 100%
O=C(NCCCN1CCOCC1)c1ccc(Nc2ncc(Cl)c(-c3ccc(Cl)s3)n2)cc1 — remaining binding (FLT3; binding; competition with immobilised ligand; 1 µM): 7.7%
